{"source": "ChEMBL document CHEMBL4196161", "about": "“Lead Optimization of 5-Aryl Benzimidazolone- and Oxindole-Based AMPA Receptor Modulators Selective for TARP γ-8” (ACS Med Chem Lett, 2018)", "key": {"GRIA1/CACNG2": {"molecular_target": "GRIA1/CACNG2 (Homo sapiens, UniProt P42261+Q9Y698)", "sequence (P42261 whole entry, canonical isoform)": "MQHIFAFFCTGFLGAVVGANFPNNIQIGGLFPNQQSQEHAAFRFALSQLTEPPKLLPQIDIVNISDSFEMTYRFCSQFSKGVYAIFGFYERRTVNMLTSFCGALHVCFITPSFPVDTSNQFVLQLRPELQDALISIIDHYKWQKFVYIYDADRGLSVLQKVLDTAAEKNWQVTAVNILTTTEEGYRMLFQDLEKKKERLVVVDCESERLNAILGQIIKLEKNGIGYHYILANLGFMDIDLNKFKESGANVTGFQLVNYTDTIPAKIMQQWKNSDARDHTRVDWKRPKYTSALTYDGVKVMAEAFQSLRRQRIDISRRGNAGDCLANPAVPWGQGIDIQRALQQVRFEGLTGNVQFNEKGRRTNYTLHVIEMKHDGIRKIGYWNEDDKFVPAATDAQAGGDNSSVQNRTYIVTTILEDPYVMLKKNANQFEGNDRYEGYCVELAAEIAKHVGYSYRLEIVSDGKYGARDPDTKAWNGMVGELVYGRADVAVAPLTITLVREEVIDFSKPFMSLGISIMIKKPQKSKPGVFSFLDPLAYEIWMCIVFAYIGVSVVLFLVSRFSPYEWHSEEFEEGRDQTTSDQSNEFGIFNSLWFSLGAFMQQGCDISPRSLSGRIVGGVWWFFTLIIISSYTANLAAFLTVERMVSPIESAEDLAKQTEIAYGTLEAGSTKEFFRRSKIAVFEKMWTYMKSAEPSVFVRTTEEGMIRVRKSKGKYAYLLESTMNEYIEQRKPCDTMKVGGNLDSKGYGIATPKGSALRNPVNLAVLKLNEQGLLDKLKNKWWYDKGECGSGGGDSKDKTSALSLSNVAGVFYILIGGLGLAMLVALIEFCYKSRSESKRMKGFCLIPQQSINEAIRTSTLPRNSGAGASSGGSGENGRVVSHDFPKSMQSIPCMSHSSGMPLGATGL", "sequence (Q9Y698 whole entry, canonical isoform)": "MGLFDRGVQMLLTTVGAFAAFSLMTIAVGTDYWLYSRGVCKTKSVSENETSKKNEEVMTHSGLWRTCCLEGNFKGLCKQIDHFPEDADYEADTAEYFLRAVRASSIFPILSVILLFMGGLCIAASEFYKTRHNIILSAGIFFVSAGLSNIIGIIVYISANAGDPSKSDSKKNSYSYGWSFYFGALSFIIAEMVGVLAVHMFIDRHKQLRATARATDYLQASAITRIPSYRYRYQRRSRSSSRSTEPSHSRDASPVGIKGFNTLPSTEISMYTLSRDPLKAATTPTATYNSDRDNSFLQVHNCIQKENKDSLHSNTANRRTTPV", "assay": "Modulation of recombinant human GluA1 flop isoform/TARPgamma2 expressed in HEK293F cells assessed as blockade of glutamate-induced calcium flux by calcium 5/6 dye based FLIPR assay", "type": "cell-based", "method_in_brief": "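HEK-293 cells transiently expressing human GluA1o cotransfected with γ-2; FLIPR calcium-flux read-out; pIC50 reported; n = 1, run in triplicate.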"}, "[1]": {"assay": "Hepatic extraction ratio in human liver microsomes at 1 uM measured after 60 mins in presence of NADPH by LC-MS/MS analysis", "type": "ADME, microsome", "conditions": "read-out: ERH", "method_in_brief": "(§1)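 Human or rat liver microsomal stability at 1 μM; results expressed as extraction ratio, i.e. predicted hepatic clearance divided by species-specific hepatic blood flow.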"}, "[2]": {"assay": "Hepatic extraction ratio in rat liver microsomes at 1 uM measured after 60 mins in presence of NADPH by LC-MS/MS analysis", "type": "ADME, microsome", "conditions": "read-out: ERH", "method_in_brief": "as §1"}, "[3]": {"assay": "Apparent permeability across apical to basolateral side in MDCK-MDR1 cells at 5 uM measured after 60 mins by LC-MS/MS analysis", "type": "ADME, cell-based, Canis lupus familiaris", "conditions": "dog", "method_in_brief": "(§2)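 Bidirectional apparent permeability measured in Madin–Darby canine kidney cells transfected with the MDR1 (P-gp) gene; Papp reported in ×10–6 cm/s.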"}, "[4]": {"assay": "Protein binding in rat plasma assessed as unbound fraction at 1 uM measured after 6 hrs by equilibrium dialysis method", "type": "ADME, cell-free", "method_in_brief": "(§3)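 Human or rat plasma protein binding at 1 μM compound, expressed as fraction unbound (fub).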"}, "GRIA1/CACNG8": {"molecular_target": "GRIA1/CACNG8 (Homo sapiens, UniProt P42261+Q8WXS5)", "sequence (P42261 whole entry, the tested form may be a part, canonical isoform)": "as the sequence (P42261 whole entry, canonical isoform) above", "sequence (Q8WXS5 whole entry, the tested form may be a part, canonical isoform)": "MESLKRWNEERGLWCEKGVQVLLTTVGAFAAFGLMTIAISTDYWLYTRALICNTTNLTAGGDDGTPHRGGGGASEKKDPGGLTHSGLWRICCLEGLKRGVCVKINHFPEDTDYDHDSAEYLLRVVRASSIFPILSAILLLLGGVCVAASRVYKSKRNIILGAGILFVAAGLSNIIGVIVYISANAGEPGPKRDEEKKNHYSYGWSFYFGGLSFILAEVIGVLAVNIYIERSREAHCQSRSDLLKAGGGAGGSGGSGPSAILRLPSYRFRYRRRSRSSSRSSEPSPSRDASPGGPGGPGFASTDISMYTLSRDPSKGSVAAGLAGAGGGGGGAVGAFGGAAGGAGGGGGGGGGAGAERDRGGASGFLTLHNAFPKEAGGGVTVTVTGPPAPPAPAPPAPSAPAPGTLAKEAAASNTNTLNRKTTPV", "assay": "Modulation of recombinant human GluA1 flop isoform/TARPgamma8 expressed in HEK293F cells assessed as blockade of glutamate-induced calcium flux by calcium 5/6 dye based FLIPR assay", "type": "cell-based", "method_in_brief": "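HEK-293 cells expressing a human GluA1o-γ-8 fusion construct; FLIPR calcium-flux read-out; pIC50 reported as mean and standard deviation of at least three assays run in triplicate.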"}, "[5]": {"assay": "Thermodynamic solubility of the compound in simulated gastric fluid at pH 1.6 incubated under stirred condition for 3 days", "type": "physicochemical", "conditions": "read-out: Therm_solubility", "method_in_brief": "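Thermodynamic solubility (μM) determined in simulated gastric fluid at pH 1.6 and in fasted state simulated intestinal fluid at pH 6.5.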"}, "[6]": {"assay": "Protein binding in human plasma assessed as unbound fraction at 1 uM measured after 6 hrs by equilibrium dialysis method", "type": "ADME, cell-free", "method_in_brief": "as §3"}, "[7]": {"assay": "Thermodynamic solubility of the compound in fasted state simulated intestinal fluid at pH 6.5 incubated under stirred condition for 3 days", "conditions": "read-out: Therm_solubility"}, "[8]": {"assay": "Apparent permeability across basolateral to apical side in MDCK-MDR1 cells at 5 uM measured after 60 mins by LC-MS/MS analysis", "type": "ADME, cell-based, Canis lupus familiaris", "conditions": "dog", "method_in_brief": "as §2"}}, "data": [{"compound": "O=c1[nH]c2ccc(-c3c(Cl)cccc3Cl)cc2[nH]1", "values": [{"measurement": "IC50", "setting": "GRIA1/CACNG2", "value": "> 10000", "unit": "nM"}, {"measurement": "hepatic extraction ratio at 1 h, 1 µM", "setting": "[1]", "value": "< 0.3"}, {"measurement": "hepatic extraction ratio at 1 h, 1 µM", "setting": "[2]", "value": 0.3}, {"measurement": "Papp A→B at 1 h, 5 µM", "setting": "[3]", "value": 26, "unit": "×10⁻⁶ cm/s"}, {"measurement": "fraction unbound at 6 h, 1 µM", "setting": "[4]", "value": 0.6}, {"measurement": "IC50", "setting": "GRIA1/CACNG8", "value": 50.1, "unit": "nM"}, {"measurement": "solubility thermodynamic at 72 h", "setting": "[5]", "value": "< 4", "unit": "µM"}, {"measurement": "fraction unbound at 6 h, 1 µM", "setting": "[6]", "value": 0.5}, {"measurement": "solubility thermodynamic at 72 h", "setting": "[7]", "value": 69, "unit": "µM"}, {"measurement": "Papp B→A at 1 h, 5 µM", "setting": "[8]", "value": 49, "unit": "×10⁻⁶ cm/s"}]}, {"compound": "Cc1ccccc1-c1ccc2c(c1)CC(=O)N2", "values": [{"measurement": "IC50", "setting": "GRIA1/CACNG2", "value": "> 10000", "unit": "nM"}, {"measurement": "IC50", "setting": "GRIA1/CACNG8", "value": 2510, "unit": "nM"}]}, {"compound": "Cc1cccc(Cl)c1-c1ccc2[nH]c(=O)[nH]c2c1", "values": [{"measurement": "IC50", "setting": "GRIA1/CACNG2", "value": "> 10000", "unit": "nM"}, {"measurement": "hepatic extraction ratio at 1 h, 1 µM", "setting": "[1]", "value": "< 0.3"}, {"measurement": "hepatic extraction ratio at 1 h, 1 µM", "setting": "[2]", "value": 0.6}, {"measurement": "Papp A→B at 1 h, 5 µM", "setting": "[3]", "value": 25, "unit": "×10⁻⁶ cm/s"}, {"measurement": "IC50", "setting": "GRIA1/CACNG8", "value": 50.1, "unit": "nM"}, {"measurement": "solubility thermodynamic at 72 h", "setting": "[5]", "value": "< 4", "unit": "µM"}, {"measurement": "fraction unbound at 6 h, 1 µM", "setting": "[6]", "value": 0.9}, {"measurement": "solubility thermodynamic at 72 h", "setting": "[7]", "value": 146, "unit": "µM"}, {"measurement": "Papp B→A at 1 h, 5 µM", "setting": "[8]", "value": 32, "unit": "×10⁻⁶ cm/s"}]}, {"compound": "N#Cc1cccc(Cl)c1-c1ccc2[nH]c(=O)[nH]c2c1", "values": [{"measurement": "IC50", "setting": "GRIA1/CACNG2", "value": "> 10000", "unit": "nM"}, {"measurement": "hepatic extraction ratio at 1 h, 1 µM", "setting": "[1]", "value": "< 0.3"}, {"measurement": "hepatic extraction ratio at 1 h, 1 µM", "setting": "[2]", "value": "< 0.2"}, {"measurement": "Papp A→B at 1 h, 5 µM", "setting": "[3]", "value": 14, "unit": "×10⁻⁶ cm/s"}, {"measurement": "IC50", "setting": "GRIA1/CACNG8", "value": 251, "unit": "nM"}, {"measurement": "solubility thermodynamic at 72 h", "setting": "[5]", "value": "< 4", "unit": "µM"}, {"measurement": "solubility thermodynamic at 72 h", "setting": "[7]", "value": 5, "unit": "µM"}, {"measurement": "Papp B→A at 1 h, 5 µM", "setting": "[8]", "value": 70, "unit": "×10⁻⁶ cm/s"}]}, {"compound": "O=c1[nH]c2ccc(-c3c(Cl)cncc3Cl)cc2[nH]1", "values": [{"measurement": "IC50", "setting": "GRIA1/CACNG2", "value": "> 10000", "unit": "nM"}, {"measurement": "hepatic extraction ratio at 1 h, 1 µM", "setting": "[1]", "value": "< 0.3"}, {"measurement": "hepatic extraction ratio at 1 h, 1 µM", "setting": "[2]", "value": "< 0.2"}, {"measurement": "Papp A→B at 1 h, 5 µM", "setting": "[3]", "value": 16, "unit": "×10⁻⁶ cm/s"}, {"measurement": "IC50", "setting": "GRIA1/CACNG8", "value": 251, "unit": "nM"}, {"measurement": "solubility thermodynamic at 72 h", "setting": "[5]", "value": 42, "unit": "µM"}, {"measurement": "solubility thermodynamic at 72 h", "setting": "[7]", "value": 52, "unit": "µM"}, {"measurement": "Papp B→A at 1 h, 5 µM", "setting": "[8]", "value": 83, "unit": "×10⁻⁶ cm/s"}]}, {"compound": "O=C1Cc2cc(-c3c(Cl)cccc3OC(F)(F)F)cc(F)c2N1", "values": [{"measurement": "IC50", "setting": "GRIA1/CACNG8", "value": 2.51, "unit": "nM"}]}, {"compound": "COc1cccc(Cl)c1-c1ccc2[nH]c(=O)[nH]c2c1", "values": [{"measurement": "IC50", "setting": "GRIA1/CACNG2", "value": "> 10000", "unit": "nM"}, {"measurement": "hepatic extraction ratio at 1 h, 1 µM", "setting": "[1]", "value": 0.3}, {"measurement": "hepatic extraction ratio at 1 h, 1 µM", "setting": "[2]", "value": 0.6}, {"measurement": "Papp A→B at 1 h, 5 µM", "setting": "[3]", "value": 26, "unit": "×10⁻⁶ cm/s"}, {"measurement": "IC50", "setting": "GRIA1/CACNG8", "value": 126, "unit": "nM"}, {"measurement": "solubility thermodynamic at 72 h", "setting": "[5]", "value": 19, "unit": "µM"}, {"measurement": "solubility thermodynamic at 72 h", "setting": "[7]", "value": 142, "unit": "µM"}, {"measurement": "Papp B→A at 1 h, 5 µM", "setting": "[8]", "value": 50, "unit": "×10⁻⁶ cm/s"}]}, {"compound": "N#CCc1cccc(Cl)c1-c1ccc2[nH]c(=O)[nH]c2c1", "values": [{"measurement": "IC50", "setting": "GRIA1/CACNG2", "value": "> 10000", "unit": "nM"}, {"measurement": "hepatic extraction ratio at 1 h, 1 µM", "setting": "[1]", "value": "< 0.3"}, {"measurement": "hepatic extraction ratio at 1 h, 1 µM", "setting": "[2]", "value": 0.6}, {"measurement": "Papp A→B at 1 h, 5 µM", "setting": "[3]", "value": 6.6, "unit": "×10⁻⁶ cm/s"}, {"measurement": "IC50", "setting": "GRIA1/CACNG8", "value": 10, "unit": "nM"}, {"measurement": "solubility thermodynamic at 72 h", "setting": "[5]", "value": 26, "unit": "µM"}, {"measurement": "solubility thermodynamic at 72 h", "setting": "[7]", "value": 230, "unit": "µM"}, {"measurement": "Papp B→A at 1 h, 5 µM", "setting": "[8]", "value": 70, "unit": "×10⁻⁶ cm/s"}]}]}
